One assay has as its system HCT-15. The assay is described as follows: Cytotoxicity against human HCT15 cells after 48 hrs by SRB assay. It counts as functional. The conditions noted are these: HCT-15, 48 h, read-out: ED50 (the source's name). In outline:
(§1)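 Cells in exponential growth were seeded at (1-2) × 10^4 per well and grown 24 h. Cells were fixed with cold TCA and stained with 0.4% SRB in 1% acetic acid. Dye was solubilized in 10 mM unbuffered Tris base and A520 read.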

The next assay relates to A549. The assay is described as follows: Cytotoxicity against human A549 cells after 48 hrs by SRB assay. The note with it: A549, 48 h, read-out: ED50 (the source's name). It counts as functional. The procedure, abridged:
as §1

Another assay concerns SK-OV-3. The assay is described as follows: Cytotoxicity against human SKOV3 cells after 48 hrs by SRB assay. The conditions noted are these: SK-OV-3, 48 h, read-out: ED50 (the source's name). It counts as functional. In outline: as §1
(In general: In SRB staining, fixed cells bind dye roughly in proportion to their protein.)

In a further assay the test system is P388. Put plainly: Cytotoxicity against mouse P388 cells. It counts as functional, cell-based.
The subject of the next assay is XF498. The assay is described as follows: Cytotoxicity against human XF498 cells after 48 hrs by SRB assay. The assay is classed as functional. The conditions noted are these: XF498, 48 h, read-out: ED50 (the source's name). The procedure, abridged: as §1
The subject of the next assay is SK-MEL-2. Put plainly: Cytotoxicity against human SK-MEL-2 cells after 48 hrs by SRB assay. The conditions noted are these: SK-MEL-2, 48 h, read-out: ED50 (the source's name). It counts as functional. In outline: as §1
The test system of the next assay is Escherichia coli. Put plainly: Antibacterial activity against Escherichia coli DC2. The assay is classed as functional. In outline: (§2)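 Agar dilution on Mueller Hinton agar holding 17 serial dilutions of sample (final 25 to 0.002 µg/mL), with meropenem and imipenem as standards. Strains were pre-grown 18 h at 37 °C in Fleisch extract broth, with 10% horse serum for some strains.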

The subject of another assay is Klebsiella oxytoca. Put plainly: Antibacterial activity against Klebsiella oxytoca 1082. The assay is classed as functional. In outline:
as §2

In a further assay the test system is Pseudomonas aeruginosa. The assay is described as follows: Antibacterial activity against Pseudomonas aeruginosa 1771M. The assay is classed as functional. The procedure, abridged:
as §2

Assay [1] has as its system Streptococcus pyogenes. Put plainly: Antibacterial activity against Streptococcus pyogenes 77A. The assay is classed as functional. The procedure, abridged:
as §2

Assay [2] concerns Staphylococcus aureus. The assay is described as follows: Antibacterial activity against Staphylococcus aureus SG511. The assay is classed as functional. The procedure, abridged: as §2
Assay [3] deals with Streptococcus pyogenes. The assay is described as follows: Antibacterial activity against Streptococcus pyogenes 308A. The assay is classed as functional. In outline:
as §2

In assay [4] the test system is Staphylococcus aureus. Put plainly: Antibacterial activity against Staphylococcus aureus 503. The assay is classed as functional. In outline: as §2
The test system of assay [5] is Staphylococcus aureus. Put plainly: Antibacterial activity against Staphylococcus aureus 285. The assay is classed as functional. The procedure, abridged: as §2
For the next assay, the system named is Enterococcus faecium. The assay is described as follows: Antibacterial activity against Streptococcus faecium MD 8b. It counts as functional. In outline:
as §2

The structures appear in SMILES notation. In brackets after ≈: the same amount, converted by molar mass. Where only a bound is given, the exact number is not on record here.

For `O=C(c1nc(-c2c[nH]c3cc(Br)ccc23)c[nH]1)c1c[nH]c2cc(O)ccc12` [BROMOTOPSENTIN], the EC50 was greater than 30 µg/mL with HCT-15; greater than 30 µg/mL in the assay with A549; 28.1 µg/mL (≈ 66.8 µM) in the assay with SK-OV-3; 15 µg/mL (≈ 35.6 µM) in the assay on XF498; 7.02 µg/mL (≈ 16.7 µM) in the assay with SK-MEL-2. In addition, in the assay on P388, inhibition was half-maximal at 7 µg/mL (≈ 16.6 µM) (IC50).

Regarding `C[C@@H](O)[C@H]1C(=O)N2C(C(=O)O)=C(SCCNC=N)C[C@H]12` [IMIPENEM ANHYDROUS], the MIC (as a rule, the lowest concentration found to suppress growth) came to 0.195 µg/mL (≈ 0.651 µM) in the assay on Escherichia coli; 0.195 µg/mL (≈ 0.651 µM) against Klebsiella oxytoca; 0.098 µg/mL (≈ 0.327 µM) against Pseudomonas aeruginosa; 0.004 µg/mL (≈ 0.0134 µM) against Streptococcus pyogenes [1]; 0.013 µg/mL (≈ 0.0434 µM) with Staphylococcus aureus [2]; 0.004 µg/mL (≈ 0.0134 µM) with Streptococcus pyogenes [3]. The MIC against Staphylococcus aureus [4] stood at 0.007 µg/mL (≈ 0.0234 µM); in the assay on Staphylococcus aureus [5] it was 0.013 µg/mL (≈ 0.0434 µM); against Enterococcus faecium, 0.781 µg/mL (≈ 2.61 µM).

For `O=C1NC[C@@H](c2c[nH]c3cc(Br)ccc23)N[C@H]1c1c[nH]c2cc(Br)ccc12` (relative stereo) [CIS-3,4-DIHYDROHAMACANTHIN B], the MIC against Escherichia coli turned out to be 25 µg/mL (≈ 51.2 µM); in the assay with Klebsiella oxytoca it was 25 µg/mL (≈ 51.2 µM); with Pseudomonas aeruginosa it was 25 µg/mL (≈ 51.2 µM); in the assay with Streptococcus pyogenes [1] it was 25 µg/mL (≈ 51.2 µM); in the assay on Staphylococcus aureus [2] it was 12.5 µg/mL (≈ 25.6 µM); against Streptococcus pyogenes [3], 12.5 µg/mL (≈ 25.6 µM). Besides, the minimal inhibitory concentration (MIC) was 25 µg/mL (≈ 51.2 µM) with Staphylococcus aureus [4], 25 µg/mL (≈ 51.2 µM) in the assay with Staphylococcus aureus [5] and greater than 25 µg/mL in the assay with Enterococcus faecium. The EC50 in the assay with HCT-15 came to 2.83 µg/mL (≈ 5.8 µM); with A549 it was 3.41 µg/mL (≈ 6.99 µM); in the assay on SK-OV-3 it was 3.62 µg/mL (≈ 7.42 µM); in the assay on XF498 it was 3.22 µg/mL (≈ 6.6 µM); with SK-MEL-2, 3.85 µg/mL (≈ 7.89 µM).

As for `O=C(c1nc(-c2c[nH]c3ccccc23)c[nH]1)c1c[nH]c2cc(O)ccc12` [TOPSENTIN], the EC50 was 13.3 µg/mL (≈ 38.9 µM) in the assay on HCT-15; greater than 30 µg/mL in the assay on A549; greater than 30 µg/mL with SK-OV-3; greater than 30 µg/mL with XF498; greater than 30 µg/mL in the assay with SK-MEL-2. Half-maximal inhibition with P388 (IC50) required 2 µg/mL (≈ 5.84 µM).

With `COc1cccc2c1C(=O)c1c(O)c3c(c(O)c1C2=O)C[C@@](O)(C(=O)CO)C[C@@H]3O[C@H]1C[C@H](N)[C@H](O)[C@H](C)O1` [DOXORUBICIN], the EC50 in the assay on HCT-15 worked out at 0.05 µg/mL (≈ 0.092 µM); in the assay with A549 it was 0.01 µg/mL (≈ 0.0184 µM); in the assay on SK-OV-3 it was 0.03 µg/mL (≈ 0.0552 µM); in the assay with XF498 it was 0.01 µg/mL (≈ 0.0184 µM); with SK-MEL-2, 0.01 µg/mL (≈ 0.0184 µM).

Turning to `C[C@@H](O)[C@H]1C(=O)N2C(C(=O)O)=C(S[C@@H]3CN[C@H](C(=O)N(C)C)C3)[C@H](C)[C@H]12` [MEROPENEM], the MIC worked out at 0.025 µg/mL (≈ 0.0652 µM) in the assay with Escherichia coli; 0.049 µg/mL (≈ 0.128 µM) in the assay with Klebsiella oxytoca; 0.098 µg/mL (≈ 0.256 µM) in the assay on Pseudomonas aeruginosa; 0.007 µg/mL (≈ 0.0183 µM) in the assay with Streptococcus pyogenes [1]; 0.098 µg/mL (≈ 0.256 µM) against Staphylococcus aureus [2]; 0.007 µg/mL (≈ 0.0183 µM) against Streptococcus pyogenes [3]. The results for the MIC against Staphylococcus aureus [4], with Staphylococcus aureus [5] and with Enterococcus faecium were 0.049 µg/mL (≈ 0.128 µM), 0.195 µg/mL (≈ 0.509 µM) and 6.25 µg/mL (≈ 16.3 µM), respectively.
